Bioassay records (PubChem BioAssay)
procasp7 counter – procaspase-7 activators, primary screen, counter-screen for procaspase-3 activator project, biochemical, absorbance, HTS, human; 330,000 tested, 0.093% active; AID 463210, 2010; Caspase-7 (Homo sapiens), P55210; recombinant procaspase-7, Ac-DEVD-pNA absorbance 405 nm; D23A/D198A/D206A triple mutant, cannot self-cleave; scale: DMSO 0, 5 µM enzyme 100; activation, % at 8.5 µM;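 active = percent activation above the screen-wide mean plus 3 SD, cut at about 25% in these data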
Target sequence (P55210 whole entry D23A/D198A/D206A): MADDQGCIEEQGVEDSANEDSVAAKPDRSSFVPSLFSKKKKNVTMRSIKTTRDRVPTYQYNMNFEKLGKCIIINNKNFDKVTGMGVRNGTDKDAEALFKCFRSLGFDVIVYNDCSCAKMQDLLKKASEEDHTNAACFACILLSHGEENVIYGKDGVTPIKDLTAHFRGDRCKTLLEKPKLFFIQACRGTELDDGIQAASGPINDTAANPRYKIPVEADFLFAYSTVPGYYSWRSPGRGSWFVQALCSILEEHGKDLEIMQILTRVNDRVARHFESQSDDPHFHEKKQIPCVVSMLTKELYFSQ
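Replicates: singlicate. Assay system: Procaspase-7 triple mutant (PC-7 D3A). Signal: 405 nm absorbance of p-nitroaniline. Times: 1 h preincubation, 2 h reaction. Buffer or medium: Zinc-free HEPES pH 7.4 with 300 mM NaCl, 0.01% Triton X-100. Also added: DEVD-pNA substrate. Benchmarks: DMSO wells as 0%, DMSO with 5 µM added PC-7 as 100%.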
procasp3 activ – activators of human procaspase-3 D3A mutant, primary screen, biochemical, absorbance, PC-3 D3A mutant, single concentration; recombinant procaspase-3 D3A, Ac-DEVD-pNA absorbance 405 nm; 330,000 tested, 0.11% active; activation, % at 8.5 µM; Caspase-3 (Homo sapiens), P42574;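 active = activation above the mean of all tested compounds plus 3 SD, cut at about 21% in these data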;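 note: 0% = DMSO alone and 100% = DMSO wells spiked with extra 5 µM PC-3 D3A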
Target sequence (P42574 whole entry D9A/D28A/D175A): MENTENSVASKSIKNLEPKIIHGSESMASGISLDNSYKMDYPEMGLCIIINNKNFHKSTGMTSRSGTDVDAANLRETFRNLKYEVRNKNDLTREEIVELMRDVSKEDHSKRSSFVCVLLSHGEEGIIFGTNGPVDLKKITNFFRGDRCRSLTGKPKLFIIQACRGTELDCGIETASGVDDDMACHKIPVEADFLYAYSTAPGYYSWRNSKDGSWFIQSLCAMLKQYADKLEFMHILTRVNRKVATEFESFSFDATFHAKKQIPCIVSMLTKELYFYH
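Technique: 405 nm absorbance of p-nitroaniline, reads at 0 and 120 min; Test system: Procaspase-3 D3A mutant; Incubation: 1 h enzyme-compound preincubation, then 2 h substrate reaction, 25 °C; Repeats: singlicate, each compound tested once; Benchmarks: low control DMSO wells, high control DMSO plus 5 µM PC-3 D3A.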
TPT1 inhibitor – Candida albicans TPT1 enzyme inhibitors, primary screen, biochemical, fluorescence polarization | inhibition, % at 5 µM | tRNA 2'-phosphotransferase TPT1 (Candida albicans SC5314) | 300,000 tested, 0.81% active | recombinant caTPT1, FP RNA substrate dephosphorylation;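 active = inhibition above the mean of all tested compounds plus 3 SD, set per screening campaign, cut at about 24% in these data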;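 note: plate controls were DMSO alone for no effect and ferristatin control at 100 nM for full effect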
IDE inh – human IDE inhibitors in live cells, primary screen, fluorescence polarization, HEK cells, FAbetaB substrate | FAbetaB cleavage | inhibition, % at 5.59 µM | 320,000 tested, 0.41% active;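 active = percent inhibition above the average of all tested compounds plus 3 SD, set per screening campaign, cut at about 16% in these data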;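 note: IDE supplied by intact live HEK cells; FP after avidin binding of uncleaved biotin substrate so inhibition keeps polarization high; 0% = DMSO wells and 100% = 60 µM reference IDE inhibitor Ii1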
IDE act – human IDE activators in live cells, primary screen, fluorescence polarization, HEK cells, FAbeta-B substrate; 340,000 tested, 0.073% active; activation, % at 5.96 µM; Insulin-degrading enzyme (Homo sapiens), P14735; AID 493087, 2011; FAbeta-B cleavage; 0% vehicle, 100% cell-free pure enzyme wells;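 active = activation above the mean of all tested compounds plus 3 SD, set per screening campaign, cut at about 17% in these data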
TPT1 inh confirm – Candida albicans TPT1 inhibitors, confirmation, biochemical, fluorescence polarization, triplicate; shares compounds with TPT1 inhibitor; recombinant caTPT1, RNase T1 coupled; inhibition, % at 5 µM; 2,400 tested, 74% active; AID 2149, 2009;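 active = inhibition above the primary screen limit, the mean inhibition of all tested compounds plus 3 SD, cut at about 25% in these data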
RNase T1 counter – RNase T1 inhibitors, counter-screen for TPT1 inhibitor project, biochemical, fluorescence polarization; RNase T1 cleavage, 1536-well; inhibition, % at 5 µM; 2,400 tested, 83% active; shares compounds with TPT1 inhibitor;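 active = inhibition above the solvent-only control well mean plus 3 SD, limit set per screening run, cut at about 23% in these data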;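 note: plate controls were DMSO wells with enzyme for no effect and wells without RNase T1 for full effect; inhibitors block cleavage so intact labeled substrate keeps polarization high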
The depositor's hits bear a star; · = not tested or not shown. Most compounds without a hit are left out; they make up all but 1.2% or so of the library.

SMILES	procasp7 counter	procasp3 activ	TPT1 inhibitor	IDE inh	IDE act	TPT1 inh confirm	RNase T1 counter
C[C@@]12C(=O)N(CC3CCCO3)CC(=O)N1[C@H]1c3cc(Cl)ccc3OC[C@@H]1[C@@H]2c1ccccc1 (stereo partly drawn)	3	4	·	7	4	·	·
Nc1nc(-c2c[nH]c3ccccc23)cs1	-16	-19	7	-7	-5	·	·
COC(=O)c1ccc(C2c3[nH]c4ccccc4c3C[C@H]3C(=O)N(C)CC(=O)N23)cc1 (stereo partly drawn)	-8	-4	-3	7	2	·	·
O=C(NCc1ccco1)c1cnc2sccn2c1=O	9	-3	-2	2	2	·	·
Cc1ccc(C)c(NC(=O)CSc2nc3c(c(=O)n2C)SC(C)C3)c1 (stereo not drawn)	1	2	1	-2	3	·	·
CCc1ccc(C2C(C#N)=C(N)SC(N)=C2C#N)s1	-20	-15	91*	13	-10	80*	89*
O=C(COC(=O)c1cc(=O)[nH]c2ccccc12)NC1CCCCC1	-1	-4	·	8	-2	·	·
Cc1c(C(=O)NC2CCOC2)oc2c(F)cccc12 (stereo not drawn)	-4	-2	-2	2	-1	·	·
O=C(NCCc1ccccc1)c1cnc2sccn2c1=O	-1	1	33*	4	-12	9	10
Cc1ccc(-c2ccc(/C=C3\SC(N4CCOCC4)=NC3=O)o2)cc1	-27	-25	48*	6	-5	52*	62*
Cc1[nH]c2ccccc2c1C(=O)CSC(=S)N(C)C1CCCCC1	1	-6	128*	-2	0	12	14
Cc1cc2c(c(=O)o1)C1(C(=O)N(CC(=O)O)c3ccccc31)C(C#N)=C(N)O2 (stereo not drawn)	2	12	37*	7	-3	42*	49*
CCOC(=O)CN1C(=O)S/C(=C/C=C/c2ccc(N(C)C)cc2)C1=O	-19	-21	87*	8	-18	87*	88*
O=[N+]([O-])C(/C=C(\Cl)[N+](=O)[O-])=C1N(Cc2ccc(Cl)nc2)CCN1Cc1ccc(Cl)nc1	-4	1	40*	1	-1	51*	70*
C/C(=N\NC(=O)CN1CCN(Cc2ccccc2)CC1)c1ccncc1	1	12	0	0	3	·	·
COC(=O)C1=C(C)NC(=O)NC1c1ccccc1Cl (stereo not drawn)	-3	1	-1	2	4	·	·
C=CCNC(=O)CSc1nc2cc(C(=O)OCC)ccc2n1CC	-4	8	-1	3	-1	·	·
c1ccc(-c2nc(-c3ccco3)n3ccccc23)cc1	-15	-15	28*	4	-1	25*	30*
Cc1ccc(C)c(C(=O)Nc2nc3ccccc3[nH]2)c1	1	1	25*	-2	0	9	15
C=CCN1C(=O)/C(=C2/Sc3ccccc3N2CC)SC1=S	-7	-6	5	-3	-1	·	·
Cn1ccnc1SCC(=O)c1cc2ccccc2o1	-8	0	61*	11	-3	29*	41*
CC(=O)c1ccc(OCC(=O)NC(=O)NC2CCCCC2)cc1	6	0	-1	-9	-2	·	·
CC1=Nc2ccccc2/C1=C/c1c(C)[nH]c2ccccc12	·	·	·	·	1	·	·
O=C(Oc1coc(CSc2ncccn2)cc1=O)c1ccccc1[N+](=O)[O-]	4	7	46*	-2	8	6	10
COc1cc(C2C(C#N)=C(N)N(c3cccnc3)C3=C2C(=O)CCC3)ccc1O (stereo not drawn)	-7	-8	8	5	-4	·	·
SMILES	procasp7 counter	procasp3 activ	TPT1 inhibitor	IDE inh	IDE act	TPT1 inh confirm	RNase T1 counter
NS(=O)(=O)c1ccc(-c2ccc(/C=C3\NC(=S)NC3=O)o2)cc1	-15	-18	45*	11	-2	70*	80*
COc1ccc(N/C(C)=C/C(=S)Nc2ccccc2)cc1	-6	-5	125*	1	4	10	13
CCOC(=O)/C=C1\SCC(=O)N1Cc1nnc(-c2ccccc2Br)o1	9	1	31*	6	-1	31*	40*
CN(C)CCNC(=O)c1c(O)c2c([nH]c1=O)CCCC2	-3	7	37*	3	5	19	25*
CCC(=O)Nc1c(C#N)c2nc3ccccc3nc2n1-c1ccc(C)cc1	·	·	·	·	6	·	·
Cc1cccc(C(=O)N2CCNC(=O)C2CC(=O)Nc2cccc(Cl)c2)c1 (stereo not drawn)	13	6	24*	0	-1	-2	3
Cc1cc(C(F)(F)F)c(C#N)c(SCC(=O)Nc2nc3ccccc3s2)n1	-8	-3	16	2	0	·	·
CCn1ncc(/C=C2/SC(=S)NC2=O)c1C	-12	-5	-2	3	3	·	·
CCN(CC(=O)Nc1c(F)cccc1F)C(=O)CN(C)S(=O)(=O)c1ccc(F)cc1	4	-1	-1	-1	-4	·	·
CC(=O)CCC(=O)OCC(=O)c1ccc(C(F)(F)F)cc1	-4	10	1	-2	3	·	·
Cc1ccnc(N/C=C(\C#N)c2nc(-c3cccc(Br)c3)cs2)c1	-27	-12	30*	8	-34	26*	40*
C=CCn1c(=O)/c(=C2/Sc3ccccc3N2CC)s/c1=C1/C(=O)NN=C1C	-16	2	44*	12	·	48*	59*
CCOc1ccc(N(CC(=O)NCCSCc2ccc(Cl)cc2)S(C)(=O)=O)cc1	-6	-9	4	0	5	·	·
Cc1cc(C)cc(NS(=O)(=O)c2c(C(=O)N3CCOCC3)c(C)n(C)c2C)c1	-7	1	-1	2	5	·	·
CN1CCc2c(sc(NC(=O)c3ccc(S(=O)(=O)N4CCc5ccccc54)cc3)c2C(N)=O)C1	4	-8	34*	8	·	51*	63*
CCN1C(=O)/C(=C2/Sc3ccccc3N2CC)S/C1=N\c1ncn[nH]1	-10	-4	36*	3	-2	57*	69*
